Data set [1] has as its target T1, Lysine-specific histone demethylase 1A (Homo sapiens, UniProt O60341). The experiment in a line: Binding affinity to LSD1 (unknown origin) by SPR analysis. For orientation: In SPR one partner is held on a chip, and binding of the other changes the refractive index at the surface.
For data set [2], the target named is T1, Lysine-specific histone demethylase 1A. The data set can be described thus: Inhibition of N-terminal truncated human LSD1 (151 to 852 residues) expressed in Escherichia coli after 30 mins using histone H3(1-21)K4(Me1) biotin peptide as substrate by TR-FRET assay. (TR-FRET usually uses a lanthanide donor and a delayed reading to cut background.)
The subject of data set [3] is MV4-11. The data set can be described thus: Anticlonogenic activity against human MV4-11 cells at 10 uM after 7 days. Format: functional, cell-based.
The test system of data set [4] is THP-1. The experiment in a line: Induction of apoptosis in human THP1 cells at 10 uM after 4 days by Annexin V-perCP EF710/7AAD double staining based FACS analysis. In kind it is functional, cell-based. The procedure, abridged:
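THP-1 cells in liquid culture with 10 μM compound or vehicle for 4 days, then stained with an Annexin V/7-AAD kit per manufacturer and analysed by flow cytometry. Early apoptotic = Annexin V-pos/7-AAD-neg; apoptotic = Annexin V-pos/7-AAD-pos. One-way ANOVA with Dunnett's tests.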
Background: A flow cytometer gives signals particle by particle.

Data set [5] relates to THP-1. The experiment in a line: Anticlonogenic activity against human THP1 cells at 10 uM after 7 days. Format: functional, cell-based.
Data set [6] relates to Liver. The experiment in a line: Intrinsic clearance in mouse liver microsomes assessed per […]. Format: ADME, microsome.
Data set [7] addresses T1, Lysine-specific histone demethylase 1A. The data set can be described thus: Inhibition of LSD1 in human THP1 cells assessed as induction of CD86 expression after 48 hrs by flow cytometric analysis. In kind it is cell-based.
Data set [8] concerns the target Voltage-gated inwardly rectifying potassium channel KCNH2 (Homo sapiens, UniProt Q12809). The experiment in a line: Inhibition of human hERG by patch clamp method.
Data set [9] can be described thus: Apparent permeability across apical to basolateral side in human Caco2 cells. Format: ADME, cell-based. The conditions noted are these: Caco-2.
Data set [10] can be described thus: Half life in mouse liver microsomes. Format: ADME, microsome.
For data set [11], the species on record is Homo sapiens. The data set can be described thus: Selectivity ratio of IC50 for human ERG to IC50 for N-terminal truncated human LSD1 (151 to 852 residues) expressed in Escherichia coli.
The nature of data set [12]: Efflux ratio of apparent permeability in human Caco2 cells. The conditions noted are these: Caco-2. In kind it is ADME, cell-based.
Data set [13] has as its target T1, Lysine-specific histone demethylase 1A. The data set can be described thus: Inhibition of LSD1 in human THP1 cells assessed as induction of CD86 expression at 50 uM after 48 hrs by flow cytometric analysis. Format: cell-based. An outline of the steps:
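THP-1 AML cells grown in RPMI with 10% FBS and 2 mM L-glutamine, exposed to compound or DMSO vehicle at 50 μM for 48 h at 1×10^5 cells/ml. Cells were pelleted and stained with CD86-PerCP EF710 antibody in phenol red-free RPMI with 5 mM EDTA and 2% BSA for 10 min at 4 °C, then washed and analysed by flow cytometry.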

The target is the same in data set [14]. The experiment in a line: Competitive binding affinity to LSD1 (unknown origin) in presence of tranylcypromine.

Active and inactive are the calls of the source. The calls are words filed in the database; no cut-off is given here. Where only a bound is given, the exact number is not on record here.

Voltage-gated inwardly rectifying potassium channel KCNH2, sequence (Q12809 whole entry): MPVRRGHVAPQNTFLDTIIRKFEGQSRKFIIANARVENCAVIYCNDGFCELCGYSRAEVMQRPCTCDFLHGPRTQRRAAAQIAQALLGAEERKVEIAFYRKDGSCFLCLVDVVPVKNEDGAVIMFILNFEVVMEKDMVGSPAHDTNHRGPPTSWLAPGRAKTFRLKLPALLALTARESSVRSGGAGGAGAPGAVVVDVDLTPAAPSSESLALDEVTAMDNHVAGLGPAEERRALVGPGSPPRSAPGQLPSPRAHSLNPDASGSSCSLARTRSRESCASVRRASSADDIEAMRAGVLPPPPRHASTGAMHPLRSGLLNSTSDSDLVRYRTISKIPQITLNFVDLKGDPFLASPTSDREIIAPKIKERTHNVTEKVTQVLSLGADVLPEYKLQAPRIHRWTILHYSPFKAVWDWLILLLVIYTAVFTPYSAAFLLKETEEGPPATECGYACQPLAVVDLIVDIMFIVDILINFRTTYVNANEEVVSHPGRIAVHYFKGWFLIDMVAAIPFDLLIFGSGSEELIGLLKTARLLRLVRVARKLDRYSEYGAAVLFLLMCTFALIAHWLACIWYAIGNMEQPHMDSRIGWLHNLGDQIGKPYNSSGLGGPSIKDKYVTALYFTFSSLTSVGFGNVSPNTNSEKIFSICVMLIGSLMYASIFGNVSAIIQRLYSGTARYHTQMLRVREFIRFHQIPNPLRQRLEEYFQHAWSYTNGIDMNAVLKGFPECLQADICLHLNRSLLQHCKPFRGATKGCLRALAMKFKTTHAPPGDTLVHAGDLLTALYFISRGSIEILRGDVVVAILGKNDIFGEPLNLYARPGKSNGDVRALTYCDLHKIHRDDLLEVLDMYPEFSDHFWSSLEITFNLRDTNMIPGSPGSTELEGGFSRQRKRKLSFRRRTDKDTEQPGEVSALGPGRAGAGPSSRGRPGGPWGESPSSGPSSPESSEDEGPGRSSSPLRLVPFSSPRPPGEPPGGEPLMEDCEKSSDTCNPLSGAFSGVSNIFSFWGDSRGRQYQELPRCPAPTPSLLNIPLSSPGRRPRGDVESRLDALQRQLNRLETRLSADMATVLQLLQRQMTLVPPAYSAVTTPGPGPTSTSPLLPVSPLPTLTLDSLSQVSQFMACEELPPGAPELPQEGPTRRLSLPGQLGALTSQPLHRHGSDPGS

Consider `Cc1ccc(S(=O)(=O)N(CC(=O)N2CCC[C@H](N)C2)c2ccc(C#N)cc2)cc1`, for which the Kd (usually the constant that tells how readily two partners part at equilibrium) in data set [1] came to 10300 nM. In addition, in data set [2], inhibition was half-maximal at 24300 nM (IC50).
Regarding `Cc1ccc(-c2ncc(OC[C@H]3CCNC3)cc2-c2ccc(C#N)cc2)cc1`, the outcome in [3], in data set [4] and in [5] was Active. Also, the affinity in [1], expressed as Kd, was 9 nM. In data set [6], this molecule registered a CLint of 3.43 µL/min. Besides, the EC50 (usually the concentration that produces a half-maximal response) in data set [7] was found to be 300 nM. For the same molecule, in data set [8], the IC50 (usually the concentration that inhibits the measured activity by half) was 3200 nM. Further, in data set [9], the Papp A→B (as a rule, the apparent permeability from the apical to the basolateral side of a cell layer) is 5.6 ×10⁻⁶ cm/s. In addition, the half-life – broadly, the time in which the quantity being followed falls by half – in [10] was 6.73 h.
In turn, `Cc1ccc(S(=O)(=O)N(CC(=O)N[C@H]2CN3CCC2CC3)c2ccc(C#N)cc2)cc1` registered a Kd in data set [1] of 3600 nM. Besides, the IC50 in data set [2] is 11900 nM.
For `Cn1ncc2cc(CN(CC(=O)N3CCC(N)CC3)c3ccc(C#N)cc3)ccc21` the same measures were 140 nM and 620 nM.
For `CC(=O)N1CCc2cc(S(=O)(=O)N(CC(=O)N3CCC(N)CC3)c3ccc(C#N)cc3)ccc21` the same measures were 1800 nM and 4400 nM.
As to `Cc1ccc(S(=O)(=O)N(CC(=O)N2CCC(N(C)C)CC2)c2ccc(C#N)cc2)cc1`, in data set [1], binding was characterised by a dissociation constant (Kd) of 2900 nM. For the same molecule, half-maximal inhibition in data set [2] (IC50) required 12600 nM.
`Cc1ccc(S(=O)(=O)N(CC(=O)N2CCC(N)CC2)c2ccc(C#N)cc2)cc1`: in [1], the Kd was determined as 2600 nM. The molecule further gave an IC50 in data set [2] of 7600 nM.
On to `N#Cc1ccc(N(CC(=O)N2CCC(CN)CC2)Cc2ccc(C(N)=O)cc2)cc1`, for which the affinity in data set [1], expressed as Kd, was 490 nM. The molecule also displayed an IC50 in [2] of 830 nM.
In the case of `COc1cc(NS(=O)(=O)c2ccccc2)ccc1-n1nc(C)cc1C`, 40000 nM corresponded to half-maximal inhibition in data set [2] (IC50).
In turn, `Cc1ccc(S(=O)(=O)N(CC(=O)N[C@@H]2CN3CCC2CC3)c2ccc(C#N)cc2)cc1` came in with a Kd in data set [1] of 3500 nM. In data set [2], this molecule returned an IC50 of 14200 nM.
In the case of `COc1ccc(CN(CC(=O)N2CCC3(CC2)CNC3)c2ccc(C#N)cc2)cc1F`, the outcome in [3], in [4] and in data set [5] was Active. In data set [1], this molecule had a Kd of 32 nM. The Ratio IC50 in data set [11] was found to be 30. Further, the IC50 is 83 nM in data set [2] and 20100 nM in data set [8]. The molecule further returned a CLint in data set [6] of less than 1 µL/min. For the same molecule, the EC50 in [7] was found to be 670 nM. In addition, the Papp A→B in [9] came out at 0.09 ×10⁻⁶ cm/s. The efflux ratio (usually a quotient of directional permeabilities that is used to spot active efflux) in data set [12] came to 58. In data set [10], this molecule came in with a half-life of more than 16.7 h.
In data set [1], `N#Cc1ccc(N(CC(=O)N2CCC(N)CC2)Cc2ccccc2)cc1` came in with a Kd of 1100 nM. This molecule also returned an IC50 in data set [2] of 4100 nM.
Turning to `COc1ccc(CN(CC(=O)N2CCC(N)CC2)c2ccc(C#N)cc2)cc1F`, in data set [1], the Kd is 190 nM. This molecule also came in with an IC50 in data set [2] of 810 nM. Besides, the CLint in data set [6] worked out at 3.6 µL/min. Moreover, the Papp A→B in data set [9] came out at 0.44 ×10⁻⁶ cm/s. Further, the half-life in data set [10] stood at 6.42 h.
On to `COc1cc(N(CC(=O)N2CCC(N)CC2)S(=O)(=O)c2ccc3c(c2)CCN3C(C)=O)ccc1-n1nc(C)cc1C`, for which, in [1], the Kd is more than 100000 nM. For the same molecule, the IC50 in [2] is more than 30000 nM.
For `Cc1ccc(S(=O)(=O)N(CC(=O)N2CCC(C)(N)CC2)c2ccc(C#N)cc2)cc1` the same measures were 2500 nM and 5200 nM.
For `Cn1cc2cc(N(CC(=O)N3CCC[C@@H](N)C3)S(=O)(=O)c3ccc(C#N)cc3)ccc2n1` the same measures were 9600 nM and 30000 nM.
For `N#Cc1ccc(N(CC(=O)N2CCC(CN)CC2)Cc2ccc(Cl)cc2)cc1` the same measures were 290 nM and 400 nM.
In data set [1], `Cc1ccc(S(=O)(=O)N(CC(=O)NC2CCNCC2)c2ccc(C#N)cc2)cc1` came in with a Kd of 6500 nM. This molecule also registered an IC50 in data set [2] of 15600 nM.
For `CNC1CCN(C(=O)CN(c2ccc(C#N)cc2)S(=O)(=O)c2ccc(C)cc2)CC1` the same measures were 2900 nM and 7500 nM.
`COc1ccc(CN(CC(=O)N2CCC(CN)CC2)c2ccc(C#N)cc2)cc1F` showed a Kd in data set [1] of 58 nM. Further, the IC50 in data set [2] was found to be 210 nM; in data set [8], 12400 nM. The molecule also displayed a CLint in data set [6] of 4.5 µL/min. Further, the EC50 in data set [7] came out at 4100 nM. The Papp A→B in data set [9] was 0.26 ×10⁻⁶ cm/s. Also, the efflux ratio in [12] amounted to 58. The molecule further registered a half-life in data set [10] of 5.08 h.
Regarding `COc1cc(NS(=O)(=O)c2ccc3c(c2)cc(C)c(=O)n3C)ccc1-n1nc(C)cc1C`, the inhibition result in data set [13] was “inactive”. Besides, the IC50 in data set [2] worked out at 430 nM. For the same molecule, the result in [14] was inactive.
Turning to `Cc1ccc(CN(CC(=O)N2CCC(CN)CC2)c2ccc(C#N)cc2)cc1`, the affinity in data set [1], expressed as Kd, was 110 nM. Further, the IC50 in data set [2] is 290 nM.
In turn, `Cc1ccc(S(=O)(=O)N(CC(=O)N2CCC[C@@H](N)C2)c2ccc(C#N)cc2)cc1` gave a Kd in [1] of 4500 nM. In addition, the IC50 in data set [2] is 13900 nM.
In [1], `N#Cc1ccc(N(CC(=O)N2CCC(CN)CC2)Cc2ccc(F)cc2)cc1` came in with a Kd of 460 nM. This molecule also came in with an IC50 in data set [2] of 1300 nM.
For `Cc1ccc(CN(CC(=O)N2CCC(N)CC2)c2ccc(C#N)cc2)cc1` the same measures were 430 nM and 1300 nM.
For `COc1cc(NS(=O)(=O)c2ccc3c(c2)CCN3C(C)=O)ccc1-n1nc(C)cc1C` the same measures were more than 100000 nM and 1600 nM.
In [1], `CC(=O)Nc1ccc(S(=O)(=O)Nc2ccc(C#N)cc2)cc1` yielded a Kd of 9500 nM.
For the molecule `Cc1ccc(S(=O)(=O)N(CC(=O)N2CC[C@H](N)C2)c2ccc(C#N)cc2)cc1`, in data set [1], the Kd is 4700 nM. The same molecule registered an IC50 in data set [2] of 22700 nM.
For `N#Cc1ccc(N(CC(=O)N2CCC(N)CC2)Cc2ccc(C#N)c(F)c2)cc1` the same measures were 1900 nM and 5500 nM.
For `Cc1ccc(S(=O)(=O)N(CC(=O)Nc2cccnc2)c2ccc(C#N)cc2)cc1` the same measures were 90000 nM and more than 150000 nM.
The molecule `Cc1ccc(S(=O)(=O)N(CC(=O)N2C[C@@H]3C[C@H]2CN3)c2ccc(C#N)cc2)cc1` came in with a Kd in data set [1] of 2400 nM. Also, in [2], the IC50 turned out to be 13100 nM.
For `Cc1ccc(S(=O)(=O)N(CC(=O)N2CC[C@@H](N)C2)c2ccc(C#N)cc2)cc1` the same measures were 3200 nM and 16400 nM.
For `CC(=O)N1CCc2cc(S(=O)(=O)N(CC(=O)N3CCC[C@@H](N)C3)c3ccc(C#N)cc3)ccc21` the same measures were 2400 nM and 5200 nM.
For `N#Cc1ccc(N(CC(=O)N2CCC(CN)CC2)Cc2cccc(C(N)=O)c2)cc1` the same measures were 420 nM and 1000 nM.
In turn, `COc1ccc(CN(CC(=O)N2CCC(F)(CN)CC2)c2ccc(C#N)cc2)cc1F` came in with a Kd in data set [1] of 230 nM. The molecule further had an IC50 in data set [2] of 990 nM.

For the origin of these results see ChEMBL document CHEMBL4017519, “Development of (4-Cyanophenyl)glycine Derivatives as Reversible Inhibitors of Lysine Specific Demethylase 1” (J Med Chem, 2017).
